Data from ChEMBL document CHEMBL1131099, “Biologically active oligodeoxyribonucleotides. 5. 5'-End-substituted d(TGGGAG) possesses anti-human immunodeficiency virus type 1 activity by forming a G-quadruplex structure” (J Med Chem, 1998).

Key:
[1] = system: MT4; assay: In vitro inhibitory activity for cytopathicities induced by HIV-1III B against MT-4 cells.; format: functional, cell-based; conditions: Homo sapiens
Method in brief: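 Exponentially growing MT-4 cells were pelleted (140g, 5 min), infected in a small volume of RPMI-1640 with 100 TCID50 HIV-1 IIIB for 1 h, washed, and plated at 2.5 × 10⁴ cells/well with serial oligonucleotide dilutions. Viability was read by MTT at day 6. IC50 was taken from dose-response curves, as the mean of duplicate or quadruplicate ± SD.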

[2] = system: MT4; assay: Cytotoxicity was measured against MT-4 cells using MTT assay.; format: functional; conditions: Homo sapiens

Row | Compound | IC50 [1] [µM] | CC50 [2] [µM]
1 | Cc1cn([C@H]2C[C@H](OP(=O)(O)OC[C@H]3O[C@@H](n4cnc5c(=O)[nH]c(N)nc54)C[C@@H]3OP(=O)(O)OC[C@H]3O[C@@H](n4cnc5c(=O)[nH]c(N)nc54)C[C@@H]3OP(=O)(O)OC[C@H]3O[C@@H](n4cnc5c(=O)[nH]c(N)nc54)C[C@@H]3OP(=O)(O)OC[C@H]3O[C@@H](n4cnc5c(N)ncnc54)C[C@@H]3OP(=O)(O)OC[C@H]3O[C@@H](n4cnc5c(=O)[nH]c(N)nc54)C[C@@H]3O)[C@@H](COCc3ccccc3)O2)c(=O)[nH]c1=O | > 40 | > 40
2 | Cc1cn([C@H]2C[C@H](OP(=O)(O)OC[C@H]3O[C@@H](n4cnc5c(O)nc(N)nc54)C[C@@H]3OP(=O)(O)OC[C@H]3O[C@@H](n4cnc5c(O)nc(N)nc54)C[C@@H]3O)[C@@H](COCc3ccc(OCc4ccccc4)c(OCc4ccccc4)c3)O2)c(=O)[nH]c1=O | > 70 | > 70
3 | Cc1cn([C@H]2C[C@H](OP(=O)(O)OC[C@H]3O[C@@H](n4cc(C)c(=O)[nH]c4=O)C[C@@H]3OP(=O)(O)OC[C@H]3O[C@@H](n4cnc5c(O)nc(N)nc54)C[C@@H]3OP(=O)(O)OC[C@H]3O[C@@H](n4cnc5c(O)nc(N)nc54)C[C@@H]3O)[C@@H](COCc3ccc(OCc4ccccc4)c(OCc4ccccc4)c3)O2)c(=O)[nH]c1=O | > 50 | 33
4 | Cc1cn([C@H]2C[C@H](OP(=O)(O)OC[C@H]3O[C@@H](n4cnc5c(=O)[nH]c(N)nc54)C[C@@H]3OP(=O)(O)OC[C@H]3O[C@@H](n4cnc5c(=O)[nH]c(N)nc54)C[C@@H]3OP(=O)(O)OC[C@H]3O[C@@H](n4cnc5c(=O)[nH]c(N)nc54)C[C@@H]3OP(=O)(O)OC[C@H]3O[C@@H](n4cnc5c(N)ncnc54)C[C@@H]3OP(=O)(O)OC[C@H]3O[C@@H](n4cnc5c(=O)[nH]c(N)nc54)C[C@@H]3O)[C@@H](COC(c3ccccc3)c3ccccc3)O2)c(=O)[nH]c1=O | 4.3 | > 40
5 | Cc1cn([C@H]2C[C@H](OP(=O)(O)OC[C@H]3O[C@@H](n4cnc5c(=O)[nH]c(N)nc54)C[C@@H]3OP(=O)(O)OC[C@H]3O[C@@H](n4cnc5c(=O)[nH]c(N)nc54)C[C@@H]3OP(=O)(O)OC[C@H]3O[C@@H](n4cnc5c(=O)[nH]c(N)nc54)C[C@@H]3OP(=O)(O)OC[C@H]3O[C@@H](n4cnc5c(N)ncnc54)C[C@@H]3OP(=O)(O)OC[C@H]3O[C@@H](n4cnc5c(=O)[nH]c(N)nc54)C[C@@H]3O)[C@@H](COC3(c4ccccc4)c4ccccc4Oc4ccccc43)O2)c(=O)[nH]c1=O | 0.95 | > 40
6 | Cc1cn([C@H]2C[C@H](OP(=O)(O)OC[C@H]3O[C@@H](n4cnc5c(=O)[nH]c(N)nc54)C[C@@H]3OP(=O)(O)OC[C@H]3O[C@@H](n4cc(C)c(=O)[nH]c4=O)C[C@@H]3OP(=O)(O)OC[C@H]3O[C@@H](n4cnc5c(=O)[nH]c(N)nc54)C[C@@H]3OP(=O)(O)OC[C@H]3O[C@@H](n4cnc5c(N)ncnc54)C[C@@H]3OP(=O)(O)OC[C@H]3O[C@@H](n4cnc5c(=O)[nH]c(N)nc54)C[C@@H]3O)[C@@H](COCc3ccc(OCc4ccccc4)c(OCc4ccccc4)c3)O2)c(=O)[nH]c1=O | > 24 | > 24
7 | Cc1cn([C@H]2C[C@H](OP(=O)(O)OC[C@H]3O[C@@H](n4cnc5c(=O)[nH]c(N)nc54)C[C@@H]3OP(=O)(O)OC[C@H]3O[C@@H](n4cnc5c(=O)[nH]c(N)nc54)C[C@@H]3OP(=O)(O)OC[C@H]3O[C@@H](n4cnc5c(=O)[nH]c(N)nc54)C[C@@H]3OP(=O)(O)OC[C@H]3O[C@@H](n4cnc5c(N)ncnc54)C[C@@H]3OP(=O)(O)OC[C@H]3O[C@@H](n4cnc5c(=O)[nH]c(N)nc54)C[C@@H]3O)[C@@H](COCc3ccc4ccccc4c3)O2)c(=O)[nH]c1=O | 2 | > 40
8 | Cc1cn([C@H]2C[C@H](OP(=O)(O)OC[C@H]3O[C@@H](n4cc(C)c(=O)[nH]c4=O)C[C@@H]3OP(=O)(O)OC[C@H]3O[C@@H](n4cnc5c(=O)[nH]c(N)nc54)C[C@@H]3OP(=O)(O)OC[C@H]3O[C@@H](n4cnc5c(=O)[nH]c(N)nc54)C[C@@H]3OP(=O)(O)OC[C@H]3O[C@@H](n4cnc5c(=O)[nH]c(N)nc54)C[C@@H]3OP(=O)(O)OC[C@H]3O[C@@H](n4cnc5c(=O)[nH]c(N)nc54)C[C@@H]3O)[C@@H](COCc3ccc(OCc4ccccc4)c(OCc4ccccc4)c3)O2)c(=O)[nH]c1=O | 0.56 | > 40
9 | Cc1cn([C@H]2C[C@H](OP(=O)(O)OC[C@H]3O[C@@H](n4cnc5c(=O)[nH]c(N)nc54)C[C@@H]3OP(=O)(O)OC[C@H]3O[C@@H](n4cnc5c(=O)[nH]c(N)nc54)C[C@@H]3OP(=O)(O)OC[C@H]3O[C@@H](n4cnc5c(=O)[nH]c(N)nc54)C[C@@H]3OP(=O)(O)OC[C@H]3O[C@@H](n4cnc5c(N)ncnc54)C[C@@H]3OP(=O)(O)OC[C@H]3O[C@@H](n4cnc5c(=O)[nH]c(N)nc54)C[C@@H]3O)[C@@H](COCc3ccc(OCc4ccccc4)cc3)O2)c(=O)[nH]c1=O | 1.9 | > 40
10 | Cc1cn([C@H]2C[C@H](OP(=O)(O)OC[C@H]3O[C@@H](n4cnc5c(=O)[nH]c(N)nc54)C[C@@H]3OP(=O)(O)OC[C@H]3O[C@@H](n4cnc5c(=O)[nH]c(N)nc54)C[C@@H]3OP(=O)(O)OC[C@H]3O[C@@H](n4cnc5c(=O)[nH]c(N)nc54)C[C@@H]3OP(=O)(O)OC[C@H]3O[C@@H](n4cnc5c(N)ncnc54)C[C@@H]3OP(=O)(O)OC[C@H]3O[C@@H](n4cnc5c(=O)[nH]c(N)nc54)C[C@@H]3O)[C@@H](CO[Si](c3ccccc3)(c3ccccc3)C(C)(C)C)O2)c(=O)[nH]c1=O | 0.88 | > 40
11 | Cc1cn([C@H]2C[C@H](OP(=O)(O)OC[C@H]3O[C@@H](n4cc(C)c(=O)[nH]c4=O)C[C@@H]3OP(=O)(O)OC[C@H]3O[C@@H](n4cc(C)c(=O)[nH]c4=O)C[C@@H]3OP(=O)(O)OC[C@H]3O[C@@H](n4cc(C)c(=O)[nH]c4=O)C[C@@H]3OP(=O)(O)OC[C@H]3O[C@@H](n4cc(C)c(=O)[nH]c4=O)C[C@@H]3OP(=O)(O)OC[C@H]3O[C@@H](n4cc(C)c(=O)[nH]c4=O)C[C@@H]3O)[C@@H](COCc3ccc(OCc4ccccc4)c(OCc4ccccc4)c3)O2)c(=O)[nH]c1=O | > 24 | > 24
